Measurements taken from ChEMBL document CHEMBL3870311, “Synthesis and biological evaluation of C1-O-substituted-3-(3-butylamino-2-hydroxy-propoxy)-xanthen-9-one as topoisomerase IIα catalytic inhibitors” (Eur J Med Chem, 2016).
pIC50: −log10 of the molar value. Active and inactive are the calls of the source. The rule behind the calls is not given here.

How the values were obtained:
[1] = Cytotoxicity against human HCT15 cells assessed as reduction in cell growth after 72 hrs by CCK8 assay; assay type: functional, cell-based; conditions: HCT-15, 72 h
How it was run: (§1)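 Cells (2~4 x 10^4 per well) seeded overnight in media with 10% FBS, 37 °C, 5% CO₂, then exposed to graded compound concentrations for 72 h. CCK-8 solution added for a further 4 h; absorbance read at 450 nm. IC₅₀ from four-parameter logistic fit; adriamycin, etoposide and camptothecin as positive controls.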

[2] = target: T1, DNA topoisomerase 2-alpha (Homo sapiens, UniProt P11388); assay: Inhibition of topoisomerase-2 alpha catalytic activity in human T47D cells assessed as increase in free topoisomerase-2 alpha level at 50 uM after 2 hrs by Western blot method; assay type: cell-based
How it was run: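 T47D cells (2 x 10^5 per well) seeded overnight, treated 2 h at 37 °C with 50 µM compound or etoposide in serum-free RPMI. Harvested cells washed in PBS, lysed in 62.5 mM Tris-HCl pH 6.8, 1 mM EDTA, 2% SDS with sonication; cleared supernatant run on 10% SDS-PAGE and free topo IIα detected by Western blot.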

[3] = Cytotoxicity against human T47D cells assessed as reduction in cell growth after 72 hrs by CCK8 assay; assay type: functional, cell-based; how it was run: as §1
[4] = target: T1, DNA topoisomerase 2-alpha; assay: Inhibition of human topoisomerase-2 alpha at 100 uM using supercoiled pBR322 DNA as substrate after 30 mins by agarose gel electrophoresis method relative to control
[5] = Cytotoxicity against human NCI-N87 cells assessed as reduction in cell growth after 72 hrs by CCK8 assay; assay type: functional, cell-based; conditions: NCI-N87, 72 h; how it was run: as §1
[6] = target: T1, DNA topoisomerase 2-alpha; assay: Inhibition of human topoisomerase-2 alpha at 20 uM using supercoiled pBR322 DNA as substrate after 30 mins by agarose gel electrophoresis relative to control
[7] = Cytotoxicity against human HeLa cells assessed as reduction in cell growth after 72 hrs by CCK8 assay; assay type: functional, cell-based; how it was run: as §1
[8] = target: T1, DNA topoisomerase 2-alpha; assay: Poisoning activity at human topoisomerase-2 alpha assessed as stabilization of enzyme-pBR322 DNA cleavage complex by measuring linear DNA formation at 100 uM after 30 mins by agarose gel electrophoresis; conditions: 0.5 h
[9] = target: T1, DNA topoisomerase 2-alpha; assay: Poisoning activity at topoisomerase-2 alpha in human T47D cells assessed as induction of DNA damage by measuring comet formation at 5 to 10 uM after 24 hrs by SYBR Green staining based inverted fluorescence microscopic analysis; assay type: cell-based
How it was run: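 Alkaline comet assay: T47D cells seeded in six-well plates, treated at ~70% confluence with 5 or 10 µM compound for 24 h, trypsinized, embedded in low-melting agarose. Lysis 30 min at 4 °C, alkaline unwinding (pH>13) 30 min, electrophoresis 20 min at 15 V, SYBR Green stain; imaged by inverted fluorescence microscopy, percent DNA in tail quantified.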

T1 sequence (P11388 whole entry): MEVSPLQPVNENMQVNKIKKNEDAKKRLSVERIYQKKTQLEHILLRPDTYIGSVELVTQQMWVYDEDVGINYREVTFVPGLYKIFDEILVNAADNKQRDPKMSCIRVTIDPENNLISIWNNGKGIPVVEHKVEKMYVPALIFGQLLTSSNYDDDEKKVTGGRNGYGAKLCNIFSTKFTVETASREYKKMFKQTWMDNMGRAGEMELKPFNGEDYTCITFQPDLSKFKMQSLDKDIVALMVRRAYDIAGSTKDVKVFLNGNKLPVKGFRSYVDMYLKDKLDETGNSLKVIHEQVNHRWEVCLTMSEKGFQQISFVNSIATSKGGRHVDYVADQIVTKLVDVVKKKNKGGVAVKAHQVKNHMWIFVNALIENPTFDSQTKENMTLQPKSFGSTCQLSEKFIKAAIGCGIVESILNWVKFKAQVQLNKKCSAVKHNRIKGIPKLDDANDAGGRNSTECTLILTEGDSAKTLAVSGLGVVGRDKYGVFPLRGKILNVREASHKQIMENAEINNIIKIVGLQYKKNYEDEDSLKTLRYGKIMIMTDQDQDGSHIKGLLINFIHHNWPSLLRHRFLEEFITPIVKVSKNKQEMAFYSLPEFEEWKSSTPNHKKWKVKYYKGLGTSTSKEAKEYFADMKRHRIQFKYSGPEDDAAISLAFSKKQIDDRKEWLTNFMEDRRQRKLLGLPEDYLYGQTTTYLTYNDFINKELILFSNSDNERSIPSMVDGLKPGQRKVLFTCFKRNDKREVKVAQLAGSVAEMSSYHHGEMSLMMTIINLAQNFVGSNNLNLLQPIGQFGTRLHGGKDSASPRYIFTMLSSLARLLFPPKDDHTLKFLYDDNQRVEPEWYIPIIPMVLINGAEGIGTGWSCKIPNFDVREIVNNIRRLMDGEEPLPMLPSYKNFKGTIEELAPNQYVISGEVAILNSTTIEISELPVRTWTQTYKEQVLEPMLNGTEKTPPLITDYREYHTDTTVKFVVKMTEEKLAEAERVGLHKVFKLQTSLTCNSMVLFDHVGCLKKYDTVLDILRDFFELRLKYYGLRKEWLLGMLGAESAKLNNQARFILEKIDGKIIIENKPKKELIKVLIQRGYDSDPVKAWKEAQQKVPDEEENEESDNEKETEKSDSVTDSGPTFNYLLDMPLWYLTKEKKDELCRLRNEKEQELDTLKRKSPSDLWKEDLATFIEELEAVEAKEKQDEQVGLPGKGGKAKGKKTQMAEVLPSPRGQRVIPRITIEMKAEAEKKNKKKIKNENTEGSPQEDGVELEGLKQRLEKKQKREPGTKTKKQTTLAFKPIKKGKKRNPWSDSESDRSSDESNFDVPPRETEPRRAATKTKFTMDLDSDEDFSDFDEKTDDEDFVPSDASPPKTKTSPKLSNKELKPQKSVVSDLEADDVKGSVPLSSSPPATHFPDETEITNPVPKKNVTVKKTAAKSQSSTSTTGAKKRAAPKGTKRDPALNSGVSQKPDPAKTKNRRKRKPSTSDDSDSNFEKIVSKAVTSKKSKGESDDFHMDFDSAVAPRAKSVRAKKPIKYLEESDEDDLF

inhibition [2]	inhibition [4] [%]	inhibition [6] [%]	SMILES	pIC50 [1]	pIC50 [3]	pIC50 [5]	pIC50 [7]	Activity [8]	Activity [9]
Active	94.4	23 to 23.3	CCCCNCC(O)COc1cc(OCCc2ccc(Cl)cc2)c2c(=O)c3ccccc3oc2c1 (centres undefined)	5.67	6.20	5.44	5.86	–	–
–	56.3	22.4	CCCCNCC(O)COc1cc(OCc2cccc(Cl)c2)c2c(=O)c3ccccc3oc2c1 (centres undefined)	5.65	5.93	6.77	5.55	–	–
–	51.6	11.1	CCCCNCC(O)COc1cc(OCc2ccccc2)c2c(=O)c3cccc(OC)c3oc2c1 (centres undefined)	5.68	5.62	5.91	5.65	–	–
–	45.4	6.3	CCCCNCC(O)COc1cc(OCc2cccc(Cl)c2)c2c(=O)c3cccc(OC)c3oc2c1 (centres undefined)	5.80	6.17	5.94	5.62	–	–
–	65.4	22.2	CCCCNCC(O)COc1cc(OCc2ccccc2)c2c(=O)c3ccccc3oc2c1 (centres undefined)	5.51	5.55	5.84	5.15	–	–
–	64.6	9.3	CCCCNCC(O)COc1cc(OCc2cccc(C(F)(F)F)c2)c2c(=O)c3ccccc3oc2c1 (centres undefined)	5.61	6.85	6.62	5.65	–	–
–	0	–	COc1cccc2c(=O)c3c(OCCc4ccc(Cl)cc4)cc(OCC4CO4)cc3oc12 (centres undefined)	4.34	< 4.30	5.83	< 4.30	–	–
–	0	–	CCOc1cc(OCC2CO2)cc2oc3ccccc3c(=O)c12 (centres undefined)	5.40	5.44	5.41	6.10	–	–
–	44.8	13.9	CCCCNCC(O)COc1cc(OCc2ccc(OC)cc2)c2c(=O)c3cccc(OC)c3oc2c1 (centres undefined)	5.64	5.82	6.60	5.74	–	–
–	58.7	19.5	CCCCNCC(O)COc1cc(OCc2cccc(OC)c2)c2c(=O)c3ccccc3oc2c1 (centres undefined)	5.72	5.59	7.15	5.23	–	–
–	24.2	–	CCCCNCC(O)COc1cc(OCCCC)c2c(=O)c3cccc(OC)c3oc2c1 (centres undefined)	5.22	5.95	5.79	5.12	–	–
–	4.8	–	CCCCNCC(O)COc1cc(OCC)c2c(=O)c3ccccc3oc2c1 (centres undefined)	4.55	5.15	5.75	< 4.30	–	–
–	2.5	–	CCOc1cc(OCC2CO2)cc2oc3c(OC)cccc3c(=O)c12 (centres undefined)	6.09	6.08	5.92	5.93	–	–
–	41.6	12.4	CCCCNCC(O)COc1cc(OCc2cccc(OC)c2)c2c(=O)c3cccc(OC)c3oc2c1 (centres undefined)	5.76	5.87	5.88	5.64	–	–
–	29.4	–	CCCCCOc1cc(OCC(O)CNCCCC)cc2oc3ccccc3c(=O)c12 (centres undefined)	5.34	5.90	7.22	5.59	–	–
–	14.1	–	CCCCOc1cc(OCC2CO2)cc2oc3c(OC)cccc3c(=O)c12 (centres undefined)	6.66	5.79	6.51	5.97	–	–
–	–	45.6	COc1cc([C@@H]2c3cc4c(cc3[C@@H](O[C@@H]3O[C@@H]5CO[C@@H](C)O[C@H]5[C@H](O)[C@H]3O)[C@H]3COC(=O)[C@H]23)OCO4)cc(OC)c1O [ETOPOSIDE]	5.97	5.55	5.89	5.00	Active	Active
–	0	–	CCCCCOc1cc(OCC2CO2)cc2oc3ccccc3c(=O)c12 (centres undefined)	5.48	< 4.30	4.96	5.75	–	–
–	36.3	9.5	CCCCCOc1cc(OCC(O)CNCCCC)cc2oc3c(OC)cccc3c(=O)c12 (centres undefined)	5.74	6.11	6.32	5.42	–	–
Active	62.8	20.4	CCCCNCC(O)COc1cc(OCCc2cccc(Cl)c2)c2c(=O)c3cccc(OC)c3oc2c1 (centres undefined)	5.83	6.72	6.40	5.59	–	–
–	0	–	COc1cccc(COc2cc(OCC3CO3)cc3oc4ccccc4c(=O)c23)c1 (centres undefined)	5.83	5.43	5.49	5.80	–	–
–	0	–	COc1cccc2c(=O)c3c(OCc4cccc(C(F)(F)F)c4)cc(OCC4CO4)cc3oc12 (centres undefined)	6.44	5.54	5.65	5.37	–	–
–	0	–	COc1ccc(COc2cc(OCC3CO3)cc3oc4ccccc4c(=O)c23)cc1 (centres undefined)	5.76	5.53	5.43	5.80	–	–
–	55.9	21.1	CCCCNCC(O)COc1cc(OCc2ccc(OC)cc2)c2c(=O)c3ccccc3oc2c1 (centres undefined)	5.66	5.85	5.74	5.32	–	–
–	58.1	14.2	CCCCNCC(O)COc1cc(OCc2cccc(C(F)(F)F)c2)c2c(=O)c3cccc(OC)c3oc2c1 (centres undefined)	5.58	5.70	5.70	5.58	–	–
Active	46.2	16.6	CCCCNCC(O)COc1cc(OCCc2cccc(Cl)c2)c2c(=O)c3ccccc3oc2c1 (centres undefined)	5.64	5.76	6.42	5.59	–	–
